TRPC4 PAM = allosteric potentiators of mouse TRPC4 channel. Q9QUQ5. HEK293 TRPC4beta/mu-opioid, DAMGO EC20, Fluo-4 Ca2+ flux; active compounds read high. AID 2227. actives 0.42% (n = 310,000). B-score at 10 µM;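 active = B-score of calcium response area above 5 SD of library B-scores, with initial fluorescence ratio within 5 SD of library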;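 note: B-score of integrated fluorescence ratio over time as area under calcium response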
Target sequence (Q9QUQ5 whole entry, looked up): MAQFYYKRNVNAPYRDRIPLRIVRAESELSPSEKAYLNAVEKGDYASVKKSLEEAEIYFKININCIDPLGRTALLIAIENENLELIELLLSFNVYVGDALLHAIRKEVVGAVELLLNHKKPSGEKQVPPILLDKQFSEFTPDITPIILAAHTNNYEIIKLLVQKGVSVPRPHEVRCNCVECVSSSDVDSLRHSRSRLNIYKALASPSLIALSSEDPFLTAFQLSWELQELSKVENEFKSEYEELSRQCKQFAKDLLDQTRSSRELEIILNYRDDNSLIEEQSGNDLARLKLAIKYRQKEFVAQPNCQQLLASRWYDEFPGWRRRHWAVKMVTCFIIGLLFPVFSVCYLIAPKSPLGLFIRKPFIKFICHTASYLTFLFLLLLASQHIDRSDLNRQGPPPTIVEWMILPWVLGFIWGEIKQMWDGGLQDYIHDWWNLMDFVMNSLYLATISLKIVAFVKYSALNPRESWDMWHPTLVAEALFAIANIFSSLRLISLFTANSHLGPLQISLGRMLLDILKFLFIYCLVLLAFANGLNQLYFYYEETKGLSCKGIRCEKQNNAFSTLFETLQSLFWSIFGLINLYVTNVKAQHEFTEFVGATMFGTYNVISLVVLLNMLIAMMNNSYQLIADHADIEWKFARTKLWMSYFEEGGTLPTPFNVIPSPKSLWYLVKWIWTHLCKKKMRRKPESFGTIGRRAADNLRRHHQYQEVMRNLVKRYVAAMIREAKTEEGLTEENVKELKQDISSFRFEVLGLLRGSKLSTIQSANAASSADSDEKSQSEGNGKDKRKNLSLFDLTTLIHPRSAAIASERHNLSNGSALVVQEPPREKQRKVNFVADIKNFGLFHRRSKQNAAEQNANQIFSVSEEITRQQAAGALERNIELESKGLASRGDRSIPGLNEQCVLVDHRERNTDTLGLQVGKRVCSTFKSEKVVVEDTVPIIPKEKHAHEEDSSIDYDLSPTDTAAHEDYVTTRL
TRPC4 block = blocks the mouse TRPC4 cation channel; HEK293 TRPC4beta/mu-opioid, DAMGO-evoked Fluo4 calcium flux; active compounds read low; B-score at 10 µM; actives 0.39% (n = 300,000); AID 2247;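 active = B-score over 3 SD under the library average, no early fluorescence shift, positive overall ratio signal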
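Material: HEK293 cells with stable TRPC4beta plus mu-opioid receptor expression; probe or stimulus: DAMGO in two steps, submaximal then maximal; technique: Fluo4 calcium fluorescence by kinetic imaging, 5 s 1 Hz baseline; measure: integrated fluorescence ratio relative to baseline, converted to per-well B score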
TRPC4 act = opens the mouse TRPC4 cation channel | HEK293 TRPC4beta/mu-opioid, Fluo4 calcium fluorescence; active compounds read high | B-score at 10 µM | actives 0.49% (n = 310,000);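 active = B-score above 5 SD of library B-scores, and initial fluorescence ratio not above library mean plus 5 SD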;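 note: positive B-score marks a calcium rise read as TRPC4 activation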
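Incubation: 45 min room-temperature Fluo4 loading, 110 s read / System: HEK293 cells stably co-expressing mouse TRPC4beta and mu-opioid receptor / Signal: Fluo4 fluorescence, kinetic / Control set: buffer (low) and maximal DAMGO (high) / Measure: integrated baseline-normalised fluorescence ratio, converted to per-well B score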
TRPC6 inhibitor = mouse TRPC6 channel inhibition; actives 1.1% (n = 310,000); HEK293-TRPC6, membrane potential dye, ACh-evoked depolarization; active compounds read low; Q61143; B-score at 10 µM;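 active = B-score under library mean minus 3 SD, initial fluorescence not abnormally high, positive integrated signal ratio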;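 note: B-score derived from integrated fluorescence ratio over the kinetic read; more negative B-score means stronger inhibition of depolarization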
CR mimetic SO = lowers age-related superoxide in aged yeast cells; S. cerevisiae aged cells, superoxide DHE fluorescence; active compounds read low; superoxide response (% of plate mean), % at 10 µM; actives 0.18% (n = 330,000); AID 2690;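 active = superoxide response under a set limit, about three screen SD below normal, cut at about 65% in these data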;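 note: yeast aged for seven days with compound at 30 °C before DHE staining; 100% = average MFI of all compound-treated wells on the plate with controls excluded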
TRPC6 act = activates the mouse TRPC6 cation channel. Q61143. HEK293-TRPC6 membrane potential dye fluorescence; active compounds read high. B-score at 10 µM. actives 0.13% (n = 310,000). AID 2550;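 active = B-score of the integrated fluorescence ratio above library mean plus 3 SD, and starting fluorescence ratio within library mean plus 5 SD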;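 note: higher score means more depolarization so channel activation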
TRPC4 sel inh 2 = mouse TRPC4 off-target activity of TRPC6 inhibitors, second screen; HEK293 TRPC4/MOR, membrane potential dye fluorescence; channel activated by saturating DAMGO dose; shares compounds with TRPC6 inhibitor; actives 42% (n = 920); inhibition, % at 10 µM;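 active = compounds whose fluorescence signal differed from control wells by over 3 SD, either direction, in both duplicate plates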
TRPC4 spec = mouse TRPC4 off-target activity of TRPC6 inhibitors; HEK293 TRPC4/mu-opioid, membrane potential fluorescence; actives 61% (n = 920); AID 2777; shares compounds with TRPC6 inhibitor; activity change, negative = inhibition, % at 10 µM;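 active = rise or fall in signal beyond 3 SD of buffer-only wells in both replicate plates, either sign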;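 note: integrated kinetic ratio of fluorescence range over baseline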
HEK293 MPD ctr 2-1 = second counter-screen for TRPC6 inhibitors: parental HEK293 cells; parental HEK293 membrane potential dye fluorescence; maximal acetylcholine challenge after compound addition; actives 31% (n = 920); AID 2779; shares compounds with TRPC6 inhibitor; signal change vs control, % at 10 µM;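 active = membrane potential signal moving either way by over 3 SD of the maximum-effect control, in both duplicate plates, meaning non-specific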
HEK293 MPD ctr-1 = counter-screen for TRPC6 inhibitors: effect in parental HEK293 cells. shares compounds with TRPC6 inhibitor. parental HEK293 membrane potential dye fluorescence. membrane potential signal change, % at 10 µM. actives 60% (n = 920);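 active = membrane potential signal shifting up or down by more than 3 SD of buffer-only wells, on both duplicate plates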
HEK293 MPD ctr-2 = counter-screen for TRPC6 modulators: effect in parental HEK293 cells | membrane potential signal change, % at 10 µM | shares compounds with TRPC6 inhibitor | actives 51% (n = 2,400) | membrane potential dye fluorescence;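 active = membrane potential signal moves up or down beyond 5 SD from buffer-only wells, on both duplicate plates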
HEK293 MPD ctr 2-2 = second check of TRPC6 modulator effects in parental HEK293 cells; actives 14% (n = 2,400); membrane potential dye fluorescence; after compound, maximal acetylcholine stimulation; inhibition, % at 10 µM; shares compounds with TRPC6 inhibitor;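 active = membrane potential signal drops by more than 5 SD from the mean control signal, in both duplicate plates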;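 note: plate controls were acetylcholine ECmax control wells for no effect and buffer only wells for full effect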
TRPC4/MOR mod = selectivity of TRPC6 modulators against mouse TRPC4 | shares compounds with TRPC6 inhibitor | HEK293 TRPC4/mu-opioid, membrane potential fluorescence | percent change from control (negative = decrease, positive = increase), % at 10 µM | actives 69% (n = 2,400);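 active = membrane potential signal moved up or down beyond 5 SD of buffer control wells, in both duplicate plates, actives on both sides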;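 note: plate controls were assay buffer wells for no effect and DAMGO maximal-effect wells for full effect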
TRPC4/MOR inh 2 = second check of whether TRPC6 modulators also affect mouse TRPC4; shares compounds with TRPC6 inhibitor; HEK293 TRPC4/mu-opioid, membrane potential dye fluorescence; stimulated with maximal-effect DAMGO; inhibition, % at 10 µM; actives 55% (n = 2,400); AID 488928;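 active = drop in membrane potential signal beyond 5 SD of the control wells in both duplicate plates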;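 note: TRPC4 counter screen for TRPC6 hits run under conditions tuned for TRPC6 not TRPC4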
TRPC6 inh conf = confirmation of mouse TRPC6 inhibitors; shares compounds with TRPC6 inhibitor; HEK293-TRPC6, membrane potential dye, ACh-evoked depolarization; inhibition, % at 10 µM; actives 43% (n = 3,300);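 active = fluorescence ratio falls more than 5 SD below the full-stimulation control mean, in both duplicate runs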;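 note: integrated fluorescence ratio of peak minus minimum over baseline after agonist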
TRPC6 act conf = confirmation of mouse TRPC6 activators; shares compounds with TRPC6 inhibitor; HEK293-TRPC6 membrane potential dye fluorescence, FDSS; activation, % at 10 µM; actives 11% (n = 2,800); AID 488961;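 active = ratio signal rise beyond 5 SD above unstimulated control wells' mean, seen in both duplicate runs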;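 note: plate controls were buffer EC0 wells for no effect and acetylcholine ECmax response for full effect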
* marks the source's active call; other numbers are inactive results; i = inactive; / = no result given; + = active, no number. Most compounds without a hit are left out; they make up all but 2.3% or so of the library.

SMILES	TRPC4 PAM	TRPC4 block	TRPC4 act	TRPC6 inhibitor	CR mimetic SO	TRPC6 act	HEK293 MPD ctr-2	HEK293 MPD ctr 2-2	TRPC4/MOR mod	TRPC4/MOR inh 2	TRPC6 inh conf	TRPC6 act conf	others
O=c1oc2ccc(Cl)cc2cc1-c1ccccc1	i	i	i	i	96.4	i	/	/	/	/	/	/
Cc1ccccc1NC(=O)CC(O)(C(F)(F)F)C(F)(F)F	i	i	i	i	93.3	i	/	/	/	/	/	/
CN(C)CCNc1ccc(-c2nn(C)c(=O)c3ccccc23)cc1[N+](=O)[O-]	i	i	i	-5.19*	105.9	i	-133.5%*	i	-32.0%*	77.5%*	72.0%*	i
CCn1c2ccc(F)cc2c2nnc(SCCN3CCCCC3)nc21	i	i	i	-5.77*	105.5	i	-78.0%*	i	36.0%*	80.5%*	i	i
O=C(CN1CCCC1)N1c2ccccc2Sc2ccc(Cl)cc21	i	i	i	-5.5*	93.4	i	96.0%*	i	14.0%*	47.0%*	59.5%*	/
Cc1occc1C(=O)/C(C#N)=C/c1ccc(O)c(Br)c1	i	i	46*	i	99.9	72.8*	+	107.0%*	236.5%*	i	/	508.0%*
CC(C)Cn1c(=O)c(C(=O)Nc2ccncc2)c(O)c2ccccc21	i	i	i	-11.7*	92.1	i	/	/	/	/	83.7%*	i	TRPC4 sel inh 2=i;TRPC4 spec=-14.8%*;HEK293 MPD ctr 2-1=-83.5%*;HEK293 MPD ctr-1=i
Cc1cc(=O)oc2c(C)c(OCC(=O)NCCCn3ccnc3)ccc12	i	i	i	-6.56*	94.1	i	-192.0%*	i	-31.5%*	30.0%*	i	i
COc1ccc(NC(=O)Nc2ccc(F)cc2)c(C)c1	i	i	i	i	88.3	i	/	/	/	/	/	/
CCCOc1ccc(C(CC(=O)O)NC(=O)C23CC4CC(CC(C4)C2)C3)cc1 (stereo not given)	i	i	i	i	139.4	i	/	/	/	/	/	/
Cc1ccc(-c2ccc(OC(=O)c3ccc(=O)[nH]c3)c(C)c2)cc1	i	i	i	-5.07*	97.0	i	i	i	i	i	i	i
Nc1ncc(Br)cc1S(=O)(=O)NCCC(=O)N1CCN(c2ccccn2)CC1	i	i	i	i	121.8	i	/	/	/	/	/	/
O=C(Nc1cccnc1Cl)c1cccs1	i	i	i	-5.06*	100.8	i	i	i	i	i	i	i
Cc1ccc2nc(C)cc(C(=O)NC3CCCCCC3)c2c1	/	/	/	/	123.2	/	/	/	/	/	/	/
Cc1ccc(NC(=O)C2CCN(S(=O)(=O)c3ccc4[nH]c(=O)oc4c3)CC2)cc1F	i	i	i	-5.78*	128.6	i	i	i	i	i	i	i
OCCNc1nc(N2CCOCC2)nc(N2CCOCC2)n1	i	i	i	i	85.2	i	/	/	/	/	/	/
CCCCOc1ccc(C)cc1CN(CCO)CCO	i	i	i	i	105.6	i	/	/	/	/	/	/
Cc1ccc2nc(-c3ccccc3)cc(C(=O)Nc3cccnc3)c2c1	/	/	/	/	95.2	/	/	/	/	/	/	/
COc1ccc(-c2[nH]c3ccccc3c2SCCN)cc1	i	i	i	-8.68*	96.0	i	/	/	/	/	74.3%*	i	TRPC4 sel inh 2=45.0%*;TRPC4 spec=-16.4%*;HEK293 MPD ctr 2-1=i;HEK293 MPD ctr-1=-262.5%*
Cc1ccc(N2CC(O)(c3cccs3)[N+]3=C2CCCC3)cc1 (stereo not given)	i	i	i	-5.22*	102.0	i	104.0%*	i	16.5%*	37.5%*	i	/
CCOC(=O)N1CCN(S(=O)(=O)c2ccc(OC)c(Cl)c2Cl)CC1	i	i	i	i	102.0	i	/	/	/	/	/	/
CCN(CC)CCSc1nnc2c3ccccc3n(CCc3ccccc3)c2n1	i	i	i	-7.55*	111.7	i	/	/	/	/	i	i	TRPC4 sel inh 2=18.5%*;TRPC4 spec=0.5%*;HEK293 MPD ctr 2-1=i;HEK293 MPD ctr-1=-198.5%*
OC[C@H]1O[C@@H]2O[C@H]3[C@H](O)[C@@H](O)[C@@H](O[C@H]4[C@H](O)[C@@H](O)[C@@H](O[C@H]5[C@H](O)[C@@H](O)[C@@H](O[C@H]6[C@H](O)[C@@H](O)[C@@H](O[C@H]7[C@H](O)[C@@H](O)[C@@H](O[C@H]1[C@H](O)[C@H]2O)O[C@@H]7CO)O[C@@H]6CO)O[C@@H]5CO)O[C@@H]4CO)O[C@@H]3CO	i	i	i	i	97.7	i	/	/	/	/	/	/
Cc1cc(OCC(=O)OCC(=O)NC2CCCC2)ccc1Cl	/	/	/	/	122.3	/	/	/	/	/	/	/
CC(C)CN=c1cc(-c2ccccc2)oc2ccc(Cl)cc12	i	i	i	-7.36*	93.0	i	/	/	/	/	i	i	TRPC4 sel inh 2=75.5%*;TRPC4 spec=-14.5%*;HEK293 MPD ctr 2-1=i;HEK293 MPD ctr-1=-268.5%*
